Assay results reported in PubChem BioAssay AID686992 (Broad Institute, 2013).
Hit rate of the full screen: of about 260,000 compounds, about 960 (0.37%) were called active.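 Rule for the calls: active = mean E-selectin-positive cell signal at least 10% of the positive control, reached in at least 60% of replicates, without over 20% cell loss; inconclusive = no rule given, readout overlaps actives, possibly toxicity-flagged; inactive = the rest, including those meeting only one limit.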 What follows is part of a selection rich in actives, with near analogues and random picks from the rest.

molecular target: E-selectin (Homo sapiens) (UniProt P16581); test: inducers of endothelial E-selectin expression – imaging, HUVEC, immunofluorescence imaging, single point, primary screen (AID 686992); conditions: at 7.58 µM, active compounds read high, normalized: neutral wells 0, TNF-alpha wells 100;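 note: signal is the percent of cells scored E-selectin positive by PE staining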
Method in brief: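 Test system: HUVEC | Signal: Immunofluorescence imaging | Read-out: Percent E-selectin-positive cells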

E-selectin (Homo sapiens), sequence (P16581 whole entry, looked up): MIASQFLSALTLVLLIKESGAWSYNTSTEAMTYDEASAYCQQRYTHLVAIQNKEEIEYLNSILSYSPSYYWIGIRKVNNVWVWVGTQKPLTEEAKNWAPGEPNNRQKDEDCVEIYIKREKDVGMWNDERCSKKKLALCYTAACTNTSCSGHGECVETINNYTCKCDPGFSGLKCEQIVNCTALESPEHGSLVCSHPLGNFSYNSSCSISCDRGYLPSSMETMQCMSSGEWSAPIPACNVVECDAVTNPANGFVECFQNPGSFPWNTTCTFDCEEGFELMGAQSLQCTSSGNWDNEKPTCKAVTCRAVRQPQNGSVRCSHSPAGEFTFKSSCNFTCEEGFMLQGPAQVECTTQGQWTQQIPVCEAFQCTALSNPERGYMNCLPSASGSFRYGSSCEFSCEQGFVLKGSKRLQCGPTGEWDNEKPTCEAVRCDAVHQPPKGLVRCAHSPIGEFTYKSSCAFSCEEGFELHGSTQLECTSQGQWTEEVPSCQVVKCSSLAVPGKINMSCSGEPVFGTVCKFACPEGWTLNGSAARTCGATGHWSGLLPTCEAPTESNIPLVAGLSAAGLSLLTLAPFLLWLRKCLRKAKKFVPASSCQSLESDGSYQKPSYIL

Question: With CSc1ncccc1C(=O)N1CCCC(Nc2ccc(F)c(F)c2)C1 (centres undefined) as the compound, how does the activation read?
Answer: -0.156% (inactive)

Question: For Cc1ccc(C)c(C(O)c2ncc(-c3cccc4ccccc34)[nH]2)c1 (centres undefined), which activation is on record?
Answer: -0.22% (inactive)

Question: With O=C(O)C1CCC(CNS(=O)(=O)c2ccc(Br)cc2)CC1 (centres undefined) as the compound, how does the activation read?
Answer: -0.071% (inactive)

Question: Which activation does the source give for C[C@@H](CN1C2=NC[C@@H](Cc3ccccc3)N2C[C@H]1Cc1ccc(O)cc1)NC(=O)CCC1CCCCC1 here?
Answer: -4.54% (inactive)

Question: C[C@H](CO)N1C[C@H](C)[C@@H](CN(C)C(=O)NC2CCCCC2)Oc2c(NC(=O)Nc3ccc(F)cc3)cccc2C1=O was tested. Which activation did it give?
Answer: 42.3% (active)

Question: Which activation does the source give for CCOC(=O)[C@H]1Nc2ccc(Cl)cc2[C@@H]2[C@H]1C1CC(c3ccccc31)N2C(=O)OCc1ccccc1 (some centres undefined) here?
Answer: -3.61% (inactive)

Question: For CC(C)C[C@H]1CN([C@@H](Cc2ccccc2)CN2CCC[C@@H]2CN2C(=O)C(=O)NC[C@@H]2Cc2ccc(O)cc2)C(=O)C(=O)N1CCc1ccccc1, which activation is on record?
Answer: 9.99% (inactive)

Question: With COc1cccc(-c2cc3nc(NCCOc4ccccc4Cl)n(C)c(=O)c3s2)c1 as the compound, how does the activation read?
Answer: -0.11% (inactive)

Question: How did the activation turn out when COc1cccc(C(=O)Nc2ccc3nc4n(c(=O)c3c2)CCCCC4)c1 was run?
Answer: 0.059% (inactive)

Question: CN1C(=O)c2cc(NC(=O)C3CCC3)ccc2OC[C@@H]2O[C@@H](CC(=O)NCc3ccccc3F)CC[C@@H]21 was tested. Which activation did it give?
Answer: -0.028% (inactive)

Question: Which activation does the source give for COc1ccc2c3c(n(C)c2c1)[C@@H](CO)N(Cc1ccccc1OC)CC31CN(CC2CCOCC2)C1 here?
Answer: -0.609% (inactive)

Question: With Cc1cnc(CN(C)C(=O)CC2C(=O)NCCN2Cc2cccc(F)c2F)[nH]1 (centres undefined) as the compound, how does the activation read?
Answer: -0.473% (inactive)

Question: C[C@@H]1CN([C@H](C)CO)C(=O)c2cc(Br)cnc2O[C@@H]1CN(C)C(=O)C1CC1 was tested. Which activation did it give?
Answer: 118% (active)

Question: For CO[C@H]1CN(C)C(=O)c2cc(NC(=O)c3cc(C)on3)ccc2OC[C@@H](C)N(C(C)=O)C[C@H]1C, which activation is on record?
Answer: -0.127% (inactive)

Question: With CNS(=O)(=O)c1ccc(NC(=O)C2CC(=O)N(c3ccc(Cl)cc3)C2)cc1 (centres undefined) as the compound, how does the activation read?
Answer: 35.7% (active)

Question: How did the activation turn out when CCCNC(=O)c1cc2c(c(-c3cccc(-c4ccc(C#N)cc4)c3)n1)[C@@H](CCO)N(C(=O)CC)C2 was run?
Answer: 1.79% (inactive)

Question: COC(=O)C1=C(C)N(Cc2ccc(C(F)(F)F)cc2)C(=NCc2ccc(C(F)(F)F)cc2)NC1c1cccc(Cl)c1 (centres undefined) was tested. Which activation did it give?
Answer: -0.458% (inactive)

Question: How did the activation turn out when Cc1ccc(Nc2nnc(SC(C)C(=O)NC3CC3)s2)cc1 (centres undefined) was run?
Answer: -0.687% (inactive)

Question: For C[C@@H]1CN([C@H](C)CO)C(=O)Cc2cc(NC(=O)Nc3ccccc3)ccc2O[C@H]1CN(C)Cc1ccc(Cl)c(Cl)c1, which activation is on record?
Answer: 0.392% (inactive)

Question: With COc1ccc(-c2nnc3n2CCCCC3)cc1 as the compound, how does the activation read?
Answer: 31.2% (active)

Question: How did the activation turn out when Cc1nc(-c2ccc(F)cc2)c(CC(=O)N2CCN(S(=O)(=O)c3ccc(F)cc3)CC2)s1 was run?
Answer: -0.541% (inactive)

Question: Which activation does the source give for COc1ccc2sc(-c3ccc(N(C)C)cc3)c(C#CCO)c2c1 here?
Answer: 0.712% (inactive)

Question: COc1ccc(S(=O)(=O)N(C)C[C@@H]2Oc3ccc(NC(=O)Nc4c(C)noc4C)cc3C(=O)N([C@H](C)CO)C[C@@H]2C)cc1 was tested. Which activation did it give?
Answer: -0.053% (inactive)

Question: CC(C)(C)OC(=O)N[C@H](C(=O)OC(C)(C)C)c1ccc(Br)cc1 was tested. Which activation did it give?
Answer: 0.0795% (inactive)

Question: With CCCCCCN1C[C@H](O)[C@@H](n2cc(C3CC3)nn2)C[C@@H]1c1ccc(Cl)cc1 as the compound, how does the activation read?
Answer: -0.106% (inactive)

Question: Which activation does the source give for Cc1cccc(NS(=O)(=O)c2cccc(C(=O)NNC(=O)c3ccccc3O)c2)c1 here?
Answer: -0.07% (inactive)

Question: How did the activation turn out when CCOc1ccc(NC(=O)CC2C(=O)N(c3ccccc3)C(=O)N2CCOC)cc1 (centres undefined) was run?
Answer: -0.224% (inactive)

Question: With O=C(NCCN1CCOCC1)c1ccc2c(c1)N(Cc1cccc(Cl)c1)C(=O)c1ccccc1S2(=O)=O as the compound, how does the activation read?
Answer: 0.148% (inactive)

Question: Which activation does the source give for C[C@@H]1CCCCO[C@@H](CN(C)C(=O)CCCN(C)C)[C@H](C)CN([C@@H](C)CO)C(=O)c2cc(NC(=O)Nc3ccccc3)ccc2O1 here?
Answer: -0.0275% (inactive)

Question: For CC(C)NC(=O)N(C)C[C@@H]1Oc2c(NC(=O)c3cnccn3)cccc2C(=O)N([C@@H](C)CO)C[C@@H]1C, which activation is on record?
Answer: 88.4% (active)

Question: How did the activation turn out when CCNS(=O)(=O)c1ccc(CCC(=O)N2CCN(c3cc(Cl)ccc3C)CC2)cc1 was run?
Answer: -0.168% (inactive)

Question: How did the activation turn out when COc1ccc(S(=O)(=O)NCC(=O)NCc2cc(=O)n(C)c(=O)n2C)cc1F was run?
Answer: 79.6% (active)

Question: How did the activation turn out when CO[C@H]1CN(C)C(=O)c2ccc(NC(C)=O)cc2OC[C@@H](C)N(C(=O)c2ccncc2)C[C@@H]1C was run?
Answer: 0.486% (inactive)

Question: How did the activation turn out when O=C(NN=Cc1ccco1)C(=O)Nc1ccc(Cl)c([N+](=O)[O-])c1 was run?
Answer: -0.0805% (inactive)

Question: C[C@H](CO)N1C[C@H](C)[C@H](CN(C)Cc2ccc(C(=O)O)cc2)Oc2ccc(NC(=O)NC3CCCCC3)cc2C1=O was tested. Which activation did it give?
Answer: 1.59% (inactive)

Question: For COc1ccc(CCCNC(=O)C2Cc3c(-c4cccc(C(N)=O)c4)ccnc3O2)cc1 (centres undefined), which activation is on record?
Answer: 0.751% (inactive)

Question: Which activation does the source give for COc1ccc(S(=O)(=O)N(C)C[C@H]2Oc3ccc(NC(=O)Nc4c(C)noc4C)cc3C(=O)N([C@H](C)CO)C[C@H]2C)cc1 here?
Answer: 45.3% (active)

Question: How did the activation turn out when O=C(CCCn1c(=O)c2sccc2n(CC(=O)NCC2CCCO2)c1=O)NCc1ccco1 (centres undefined) was run?
Answer: 8.64% (inactive)

Question: How did the activation turn out when C[C@@H]1CN([C@H](C)CO)C(=O)c2cccc(NS(C)(=O)=O)c2O[C@@H]1CN(C)C(=O)Nc1cccc2ccccc12 was run?
Answer: 91.3% (active)

Question: With Cc1ccc(C(=O)N2CCCc3ccccc32)c(Cl)c1 as the compound, how does the activation read?
Answer: -0.261% (inactive)

Question: For COC(=O)C[C@@H]1CC[C@H]2[C@H](COc3ccc(NC(=O)c4ccccc4F)cc3C(=O)N2C)O1, which activation is on record?
Answer: 0.0145% (inactive)

Question: How did the activation turn out when CCOC(=O)C1C(C)C(C(C)(C)C)N(S(=O)(=O)c2ccc(C)cc2)C1c1ccccc1 (centres undefined) was run?
Answer: -0.306% (inactive)

Question: For Cc1ccc(CSc2nc(-c3ccccc3)c(C#N)c(=O)[nH]2)cc1, which activation is on record?
Answer: 2.35% (inactive)

Question: How did the activation turn out when COc1ccc(-c2ccccc2C2Cc3nnccc3CN2C(=O)Nc2ccccc2)cc1 (centres undefined) was run?
Answer: -0.134% (inactive)

Question: How did the activation turn out when CC1CC(=O)Nc2ccccc2N1S(=O)(=O)c1cccs1 (centres undefined) was run?
Answer: 28.3% (active)

Question: COc1ccc(S(=O)(=O)N(C)C[C@H]2Oc3ccc(NC(=O)Nc4c(C)noc4C)cc3C(=O)N([C@@H](C)CO)C[C@@H]2C)cc1 was tested. Which activation did it give?
Answer: 43.2% (active)

Question: Which activation does the source give for C[C@H]1CN([C@@H](C)CO)C(=O)c2cccc(NC(=O)c3cnccn3)c2O[C@@H]1CN(C)Cc1ccc(Oc2ccccc2)cc1 here?
Answer: 0.0435% (inactive)

Question: How did the activation turn out when CC(C)NC(=O)Nc1ccc2c(c1)C(=O)N([C@@H](C)CO)C[C@@H](C)[C@H](CN(C)Cc1ccc(-c3ccccc3)cc1)O2 was run?
Answer: 0.764% (inactive)

Question: How did the activation turn out when O=C(c1ccccn1)N1CC2(C1)[C@@H](c1ccccc1)[C@@H](CO)N2C(=O)C1CCCCC1 was run?
Answer: 1.98% (inactive)
